Hits are enriched below; roughly 3.5% of the tested compounds scored in any of these assays.
MrgX1 antag: antagonists of human MrgX1 receptor. B-score at 10 µM. Q96LB2. actives 1.3% (n = 310,000). AID 588676. MRGX1-HEK293 calcium flux, Fluo-4, BAM8-22 antagonism; stronger effect = lower value;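 active = calcium-response B-score plate-corrected more than 3 library SD below zero, starting fluorescence within 5 deviations, no agonist response on first addition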;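 also: peak minus trough fluorescence over baseline after final BAM8-22 challenge near maximal dose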
Target sequence (Q96LB2 whole entry, looked up): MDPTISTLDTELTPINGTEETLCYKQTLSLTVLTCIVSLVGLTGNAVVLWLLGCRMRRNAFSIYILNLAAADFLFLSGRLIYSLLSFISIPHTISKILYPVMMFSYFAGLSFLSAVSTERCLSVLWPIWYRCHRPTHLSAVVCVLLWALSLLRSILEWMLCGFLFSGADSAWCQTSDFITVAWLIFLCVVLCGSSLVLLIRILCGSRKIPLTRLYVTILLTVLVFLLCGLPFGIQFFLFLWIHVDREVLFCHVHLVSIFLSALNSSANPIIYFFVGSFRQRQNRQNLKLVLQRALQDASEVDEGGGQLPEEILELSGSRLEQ
MrgX1 allo act: human MrgX1 positive allosteric modulation, primary screen; AID 588675; B-score at 10 µM; MrgX1-HEK293, Fluo-4 calcium flux, FDSS; stronger effect = higher value; actives 0.63% (n = 310,000);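 active = plate-corrected calcium response at least 3 library SD above typical, normal starting fluorescence, not activating the receptor alone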;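 also: compound read alongside a low EC10 to EC30 dose of BAM8-22 agonist; peak minus trough fluorescence over baseline measured at the second addition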
RGS4 inh: inhibitors of human RGS4; B-score at 10 µM; P49798; actives 0.45% (n = 310,000); HEK293 M3R/RGS4 inducible, Fluo-4 calcium flux; stronger effect = higher value; triggered by carbachol at its EC20;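 active = B-score, a plate-corrected calcium signal, over three deviations above library mean, with baseline fluorescence within five deviations of library mean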;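 also: RGS4 expression induced by doxycycline in cells with stable M3 receptor; B-score is computed from the integrated fluorescence ratio over baseline after carbachol; higher B-score means a larger calcium signal and so more RGS4 inhibition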
MrgX1 agonist: agonists of human MrgX1 receptor; B-score at 10 µM; actives 0.44% (n = 310,000); MrgX1-HEK293 cells, Fluo-4 calcium fluorescence, agonist mode; stronger effect = higher value; Q96LB2;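 active = calcium response B-score plate-corrected fluorescence ratio at least 3 library SD, with starting fluorescence B-score inside 5 SD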
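Material: MrgX1-expressing HEK293 cells; input: 15,000 cells per well; doses: test compound given as first of three sequential additions; schedule: overnight plating before 1 h dye loading; technique: Fluo-4 NW calcium-flux fluorescence, kinetic read; evaluation: baseline-normalised fluorescence change ratio, B-scored; control set: plate-wise positive and negative controls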
RGS4 act: potentiators or activators of RGS4 | B-score at 10 µM | HEK293 M3R/inducible RGS4, carbachol calcium flux Fluo4; stronger effect = lower value | actives 0.92% (n = 310,000);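 active = B-score of the integrated calcium signal more than 4 SD below the library mean, with starting fluorescence not abnormally high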;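 also: negative B-score means reduced calcium response which marks RGS4 activation or potentiation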
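Material: M3R-expressing HEK293 line, RGS4 induced by doxycycline | Schedule: Overnight RGS4 induction, 30 min dye load 37 °C, 20 min compound RT | Measured by: Fluo4 fluorescence kinetic imaging of calcium | Read-out: Integrated calcium ratio converted to B score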
Hits are given with their value; – = inactive; · = not tested or not shown.

SMILES	MrgX1 antag	MrgX1 allo act	RGS4 inh	MrgX1 agonist	RGS4 act
CCCCCC[N+](C)(C)CC/C=C1/c2ccccc2Sc2ccc(Cl)cc21	–	–	–	–	-9.48
Cc1nc(N2CCOCC2)nc(OCCN2CCOCC2)c1[N+](=O)[O-]	-5.25	–	–	–	–
Cc1c(C(=O)NCCC2=CCCCC2)oc2ccc(S(=O)(=O)N3CCC4(CC3)OCCO4)cc12	–	–	–	–	-8
O=C(NCc1ccncc1)C(=O)NCC1OCCN1S(=O)(=O)c1cc(F)ccc1F (stereo not given)	–	–	–	–	–
Cc1c(C(=O)O)sc2nc(-c3cccs3)cc(C(F)(F)F)c12	–	–	–	–	–
CC(C)CCN(C(=S)Nc1cccc(F)c1)C(C)c1cccs1 (stereo not given)	–	10	–	–	–
O=c1c(-c2nc3ccccc3o2)c2oc3ccccc3n2c2ccccc12	·	·	–	·	-9.6
Cc1cc(NC(=O)c2cc(-c3ccccc3Cl)nc3ccccc23)no1	–	–	–	–	–
COc1cc2nc(N(CCCN(C)C)C(=O)c3ccc(C(=O)c4ccccc4)cc3)sc2cc1OC	–	–	–	–	–
C=CCn1c(=O)/c(=C/c2ccc(O)cc2)s/c1=C(/C#N)c1nnc2n1CCCCC2	–	–	·	36.4	·
O=C1NC(=O)/C(=C/c2ccccn2)S1	–	–	–	–	–
C=CCNC(=O)C(C#N)c1nc2ccccc2nc1N1CCCCCC1 (stereo not given)	–	7.7	–	–	–
COc1cc(OC)c(OC)cc1/C=C/C(=O)c1ccc(NS(=O)(=O)c2ccc(C)cc2)cc1	-4.8	–	–	–	–
COc1ccc(C(O)(CCc2ccccc2)CCN2CCCCC2)cc1 (stereo not given)	–	–	–	–	-8.88
COc1cccc(C2=CC(c3ccc(N(C)C)cc3)n3ncnc3N2)c1 (stereo not given)	–	–	–	48	–
COc1ccc(OC(C)c2ccc(C#N)c(=O)[nH]2)cc1 (stereo not given)	–	–	–	–	–
COc1ccc(-c2csc(NC(=O)c3ccc(OCC(=O)N4CCOCC4)c(OC)c3)n2)cc1OC	–	–	–	–	-8.8
COc1ccc(-c2csc(NC(=S)NC(=O)c3cccs3)n2)cc1OC	·	·	–	·	-7.3
COC(=O)c1nc2cc3c(cc2c(C)c1C(=O)OC)OCO3	–	–	–	–	–
Cc1ccc(-c2nc(=S)c3c(n2Cc2ccco2)CC(C)(C)OC3)cc1	-6.03	–	–	–	–
CC[N+]1=C(C)C(C)(C)c2cc(C)ccc21	-4.76	–	–	–	–
Cc1c(NS(=O)(=O)c2cccc(C(=O)O)c2)c(=O)n(-c2ccccc2)n1C	–	–	–	–	–
COc1ccc(-c2csc(NC(=O)CSCC(=O)Nc3cc(C)on3)n2)cc1OC	–	–	–	29	–
COc1ccc(CNC(=O)C2CCN(S(=O)(=O)c3ccc(Br)s3)CC2)cc1	–	–	–	–	–
COc1cc(/C=N/NC(=O)c2ccccn2)ccc1OC(=O)c1ccccc1Br	–	–	–	–	-8.12
SMILES	MrgX1 antag	MrgX1 allo act	RGS4 inh	MrgX1 agonist	RGS4 act
O=C(Nc1cccc(-c2csc(-c3ccccc3)n2)c1)c1cccs1	–	–	–	–	-7.1
CC1=NNC(=O)/C1=C\c1cn(-c2ccccc2)nc1-c1ccc(Cl)cc1	–	–	–	–	–
CCN(CCn1cccn1)C(=O)CC1C(=O)NCCN1Cc1ccc(F)cc1 (stereo not given)	–	–	–	29	–
CC(C)CC(COCc1cccc(Cl)c1)N1CCN(C(=O)c2ccc(C(F)(F)F)cc2)CCC1=O (stereo not given)	–	–	–	–	–
COc1cc(/C=C2\CCC/C(=C\c3ccc(O)c(OC)c3)C2=O)ccc1O	-5.7	–	–	–	-9.9
Cc1cc(NCCCO)n2nc(-c3cccs3)cc2n1	–	–	–	–	–
CCOC(=O)CSc1nc2ccc(N)cc2s1	–	–	–	–	–

Bioassay records: PubChem, Johns Hopkins Ion Channel Center
